The results in this text go back to ChEMBL document CHEMBL4699431, “Design and synthesis of substituted (1-(benzyl)-1H-1,2,3-triazol-4-yl)(piperazin-1-yl)methanone conjugates: study on their apoptosis inducing ability and tubulin polymerization inhibition” (RSC Med Chem, 2020).

Type in all cases: functional, cell-based
One test deals with BT-474. The experiment in a line: Cytotoxicity against human BT-474 cells assessed as reduction in cell viability incubated for 48 hrs by MTT assay. The following applies: BT-474, 48 h. A digest of the protocol: (§1)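 Cells plated at 3000-4500 per well and treated after 24 h. DMSO stocks (20 mM) were diluted in medium to final DMSO <0.1%, twofold series […], 48 h. MTT (0.5 mg/mL) was added for 4 h, formazan dissolved in DMSO, absorbance read at 570 nm.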

The test system of a further test is HeLa. Kind of test: Cytotoxicity against human HeLa cells assessed as reduction in cell viability incubated for 48 hrs by MTT assay. A digest of the protocol:
as §1

Another test deals with MCF7. Kind of test: Cytotoxicity against human MCF-7 cells assessed as reduction in cell viability incubated for 48 hrs by MTT assay. Particulars: MCF7, 48 h. In outline:
as §1

In another test the test system is NCI-H460. Kind of test: Cytotoxicity against human NCI-H460 cells assessed as reduction in cell viability incubated for 48 hrs by MTT assay. The following applies: NCI-H460, 48 h. In outline:
as §1

A further test concerns HaCaT. The experiment in a line: Cytotoxicity against human HaCaT cells assessed as reduction in cell viability incubated for 48 hrs by MTT assay. In outline:
as §1

Bounds are passed on as bounds.

As to `O=C(c1cn(Cc2ccc(F)cc2)nn1)N1CCN(S(=O)(=O)c2ccccc2)CC1`, the IC50 in the test with BT-474, with HeLa, in the test with MCF7, in the test on NCI-H460 and with HaCaT was greater than 30 µM in each case.

With `COc1ccc(S(=O)(=O)N2CCN(C(=O)c3cn(Cc4cccc(Oc5ccccc5)c4)nn3)CC2)cc1`, the IC50 in the test on BT-474 was 5.13 µM; in the test with HeLa it was 3.72 µM; in the test with MCF7 it was 2.2 µM; in the test on NCI-H460, 8.2 µM; in the test on HaCaT, 2.59 µM.

With `O=C(c1cn(Cc2ccccc2)nn1)N1CCN(S(=O)(=O)c2ccc(Br)cc2)CC1`, the IC50 with BT-474, in the test with HeLa, in the test with MCF7, in the test on NCI-H460 and with HaCaT was greater than 30 µM each time.

For the molecule `CC(C)(C)c1ccc(S(=O)(=O)N2CCN(C(=O)c3cn(Cc4ccccc4)nn3)CC2)cc1`, the IC50 in the test on BT-474, in the test on HeLa, in the test with MCF7, with NCI-H460 and in the test on HaCaT was greater than 30 µM throughout.

For the molecule `O=C(c1cn(Cc2cccc(Oc3ccccc3)c2)nn1)N1CCN(S(=O)(=O)c2ccc(Cl)cc2)CC1`, the IC50 with BT-474 stood at 1.96 µM; in the test on HeLa, 8.61 µM; in the test on MCF7 it was 4.41 µM; in the test on NCI-H460 it was 5.68 µM; with HaCaT it was 2.96 µM.

Take `COc1ccc(S(=O)(=O)N2CCN(C(=O)c3cn(Cc4ccccc4)nn3)CC2)cc1`: the IC50 in the test with BT-474, in the test with HeLa, in the test on MCF7, in the test on NCI-H460 and in the test with HaCaT was greater than 30 µM throughout.

As to `COc1cccc(Cn2cc(C(=O)N3CCN(S(=O)(=O)c4ccccc4)CC3)nn2)c1`, the IC50 in the test on BT-474, in the test with HeLa, in the test with MCF7, in the test on NCI-H460 and with HaCaT was greater than 30 µM in each case.

Consider `O=C(c1cn(Cc2ccc(F)cc2)nn1)N1CCN(S(=O)(=O)c2ccc(Br)cc2)CC1`, for which the IC50 in the test on BT-474, in the test with HeLa, in the test on MCF7, with NCI-H460 and with HaCaT was greater than 30 µM each time.

On to `Cc1ccc(S(=O)(=O)N2CCN(C(=O)c3cn(Cc4cccc(Oc5ccccc5)c4)nn3)CC2)cc1`, for which the IC50 with BT-474, in the test on HeLa, in the test on MCF7, in the test on NCI-H460 and in the test on HaCaT was greater than 30 µM in each case.

`COc1cccc(Cn2cc(C(=O)N3CCN(S(=O)(=O)c4ccc(C(C)(C)C)cc4)CC3)nn2)c1`: the IC50 in the test with BT-474, in the test with HeLa, in the test on MCF7, with NCI-H460 and in the test on HaCaT was greater than 30 µM in each case.

On to `Cc1ccc(S(=O)(=O)N2CCN(C(=O)c3cn(Cc4ccccc4)nn3)CC2)cc1`, for which the IC50 in the test on BT-474, in the test on HeLa, in the test on MCF7, in the test with NCI-H460 and with HaCaT was greater than 30 µM each time.

For `COC(=O)Nc1nc2cc(C(=O)c3cccs3)ccc2[nH]1` [NOCODAZOLE], the IC50 was determined as 0.87 µM with BT-474, 1.76 µM in the test with MCF7, 2.29 µM in the test with NCI-H460 and 1.19 µM in the test on HaCaT.

On to `CC(C)(C)c1ccc(S(=O)(=O)N2CCN(C(=O)c3cn(Cc4ccc(F)cc4)nn3)CC2)cc1`, for which the IC50 with BT-474, in the test with HeLa, with MCF7, with NCI-H460 and in the test with HaCaT was greater than 30 µM each time.

For `O=C(c1cn(Cc2cccc(Oc3ccccc3)c2)nn1)N1CCN(S(=O)(=O)c2ccccc2)CC1`, the IC50 in the test with BT-474, with HeLa, in the test on MCF7, in the test on NCI-H460 and in the test with HaCaT was greater than 30 µM each time.

On to `Cc1ccc(S(=O)(=O)N2CCN(C(=O)c3cn(Cc4ccc(I)cc4)nn3)CC2)cc1`, for which the IC50 with BT-474, in the test with HeLa, in the test on MCF7, with NCI-H460 and with HaCaT was greater than 30 µM in each case.

As to `O=C(c1cn(Cc2ccc(I)cc2)nn1)N1CCN(S(=O)(=O)c2ccc(Cl)cc2)CC1`, the IC50 came to 4.96 µM in the test with BT-474; 5.74 µM in the test with HeLa; 1.34 µM with MCF7; 2.25 µM with NCI-H460; 2.22 µM in the test on HaCaT.

For the molecule `O=C(c1cn(Cc2ccc(I)cc2)nn1)N1CCN(S(=O)(=O)c2ccccc2)CC1`, the IC50 in the test on BT-474, in the test with HeLa, in the test on MCF7, in the test with NCI-H460 and in the test with HaCaT was greater than 30 µM throughout.

Consider `Cc1ccc(S(=O)(=O)N2CCN(C(=O)c3cn(Cc4ccc(F)cc4)nn3)CC2)cc1`, for which the IC50 with BT-474, in the test with HeLa, in the test with MCF7, in the test on NCI-H460 and in the test with HaCaT was greater than 30 µM each time.

Regarding `CC(C)(C)c1ccc(S(=O)(=O)N2CCN(C(=O)c3cn(Cc4cccc(Oc5ccccc5)c4)nn3)CC2)cc1`, the 50% inhibitory concentration (IC50) with BT-474 worked out at 3.89 µM; in the test on HeLa, 3.7 µM; in the test on MCF7, 3.28 µM; with NCI-H460 it was 5.05 µM; in the test on HaCaT it was 4.34 µM.

As for `COc1cccc(Cn2cc(C(=O)N3CCN(S(=O)(=O)c4ccc(Cl)cc4)CC3)nn2)c1`, the IC50 with BT-474, in the test on HeLa, in the test on MCF7, in the test with NCI-H460 and in the test on HaCaT was greater than 30 µM throughout.

Regarding `O=C(c1cn(Cc2ccc(I)cc2)nn1)N1CCN(S(=O)(=O)c2ccc(Br)cc2)CC1`, the IC50 with BT-474 was determined as 2.33 µM; in the test with HeLa, 6.52 µM; in the test with MCF7, 2.73 µM; in the test on NCI-H460, 3.55 µM; in the test on HaCaT it was 2.48 µM.

With `CC(C)(C)c1ccc(S(=O)(=O)N2CCN(C(=O)c3cn(Cc4ccc(I)cc4)nn3)CC2)cc1`, the IC50 was 1.21 µM in the test on BT-474; 3.58 µM with HeLa; 3.06 µM in the test with MCF7; 1.42 µM with NCI-H460; 2.06 µM with HaCaT.

Take `O=C(c1cn(Cc2ccccc2)nn1)N1CCN(S(=O)(=O)c2ccc(Cl)cc2)CC1`: the IC50 with BT-474, in the test on HeLa, in the test with MCF7, in the test on NCI-H460 and in the test with HaCaT was greater than 30 µM each time.

Consider `COc1ccc(S(=O)(=O)N2CCN(C(=O)c3cn(Cc4ccc(F)cc4)nn3)CC2)cc1`, for which the IC50 in the test on BT-474, with HeLa, in the test on MCF7, in the test on NCI-H460 and with HaCaT was greater than 30 µM each time.

With `COc1ccc(S(=O)(=O)N2CCN(C(=O)c3cn(Cc4ccc(I)cc4)nn3)CC2)cc1`, the IC50 with BT-474, in the test on HeLa, with MCF7, in the test with NCI-H460 and in the test with HaCaT was greater than 30 µM throughout.

On to `O=C(c1cn(Cc2ccccc2)nn1)N1CCN(S(=O)(=O)c2ccccc2)CC1`, for which the IC50 in the test with BT-474, in the test with HeLa, with MCF7, with NCI-H460 and in the test with HaCaT was greater than 30 µM in each case.

Consider `COc1cccc(Cn2cc(C(=O)N3CCN(S(=O)(=O)c4ccc(Br)cc4)CC3)nn2)c1`, for which the IC50 with BT-474, in the test on HeLa, with MCF7, in the test on NCI-H460 and in the test with HaCaT was greater than 30 µM throughout.

Regarding `COc1ccc(S(=O)(=O)N2CCN(C(=O)c3cn(Cc4cccc(OC)c4)nn3)CC2)cc1`, the IC50 with BT-474, with HeLa, in the test on MCF7, in the test with NCI-H460 and with HaCaT was greater than 30 µM in each case.

As to `O=C(c1cn(Cc2ccc(F)cc2)nn1)N1CCN(S(=O)(=O)c2ccc(Cl)cc2)CC1`, the IC50 in the test on BT-474, in the test with HeLa, in the test with MCF7, in the test with NCI-H460 and in the test on HaCaT was greater than 30 µM each time.
